ChEMBL document CHEMBL5303300, “EUbOPEN Chemogenomics Library - Multiplex” (2023)
Values joined by “and” are separate entries in the source; they are usually repeats but may differ in a detail not shown here. Equal entries are not always repeated.

Test system: U2OS
Experiment: Multiplex assay against U2OS
Type: toxicity, cell-based
Details: human, number of replicates 2
Outline: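 Cells were classed with CellPathfinder machine-learning gating, first as Hoechst high-intensity objects or normal cells, then (normal cells) as healthy, pyknosed or fragmented nuclei, and finally (pyknosed cells) as mitotic or apoptotic. Staining of live cells at seeding used Hoechst33342, BioTracker Green Microtubule Cytoskeleton Dye, MitoTracker Red and Annexin V Alexa Fluor 680, with imaging on a CQ1 microscope at 37°C and 5% CO2 after compound addition. Tubulin, mitochondrial-mass and membrane-permeability phenotypes are per cents of healthy-nucleus cells.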

[1] = 12 h, 1 µM, compound concentration 1 uM
[2] = 12 h, 10 µM, compound concentration 10 uM
[3] = 24 h, 1 µM, compound concentration 1 uM
[4] = 24 h, 10 µM, compound concentration 10 uM
[5] = 48 h, 1 µM, compound concentration 1 uM
[6] = 48 h, 10 µM, compound concentration 10 uM

CN[C@@H]1CC[C@@H](c2ccc(Cl)c(Cl)c2)c2ccccc21.Cl
Population Apoptotic (%) [1]: 66% and 62%
Population Fragmented Nuclei (%) [1]: 4% and 9%
Population Healthy Nuclei (%) [1]: 82% and 78%
Population Hoechst High Intensity Objects (%) [1]: 0%
Population Membrane Permeable-Phenotype (%) [1]: 4% and 9%
Population Mitotic Cells (%) [1]: 33% and 37%
Population Normal (%) [1]: 100%
Population Pyknosed Nuclei (%) [1]: 13% and 12%
Population Tubulin-Different-Phenotype (%) [1]: 52% and 43%
Population Apoptotic (%) [2]: 83% and 60%
Population Healthy Nuclei (%) [2]: 33% and 57%
Population Hoechst High Intensity Objects (%) [2]: 0%
Population Membrane Permeable-Phenotype (%) [2]: 30%
Population Mitochondria Different-Phenotype (%) [2]: 53% and 50%
Population Mitotic Cells (%) [2]: 16% and 40%
Population Normal (%) [2]: 100%
Population Pyknosed Nuclei (%) [2]: 30% and 32%
Population Tubulin-Different-Phenotype (%) [2]: 84% and 73%
Population Apoptotic (%) [3]: 60% and 71%
Population Fragmented Nuclei (%) [3]: 1% and 7%
Population Healthy Nuclei (%) [3]: 84% and 81%
Population Hoechst High Intensity Objects (%) [3]: 0%
Population Membrane Permeable-Phenotype (%) [3]: 2% and 1%
Population Mitochondria Different-Phenotype (%) [3]: 6% and 1%
Population Mitotic Cells (%) [3]: 39% and 28%
Population Normal (%) [3]: 100%
Population Pyknosed Nuclei (%) [3]: 14% and 10%
Population Tubulin-Different-Phenotype (%) [3]: 63% and 33%
Population Apoptotic (%) [4]: 90% and 75%
Population Hoechst High Intensity Objects (%) [4]: 0%
Population Membrane Permeable-Phenotype (%) [4]: 42% and 33%
Population Mitochondria Different-Phenotype (%) [4]: 100% and 63%
Population Mitotic Cells (%) [4]: 10% and 25%
Population Normal (%) [4]: 100%
Population Pyknosed Nuclei (%) [4]: 50% and 35%
Population Tubulin-Different-Phenotype (%) [4]: 100% and 75%
Population Apoptotic (%) [5]: 85% and 52%
Population Fragmented Nuclei (%) [5]: 2%
Population Healthy Nuclei (%) [5]: 85% and 76%
Population Hoechst High Intensity Objects (%) [5]: 0%
Population Membrane Permeable-Phenotype (%) [5]: 1%
Population Mitochondria Different-Phenotype (%) [5]: 3% and 1%
Population Normal (%) [5]: 99% and 100%
Population Pyknosed Nuclei (%) [5]: 11% and 20%
Population Tubulin-Different-Phenotype (%) [5]: 72% and 37%
Population Apoptotic (%) [6]: 88% and 79%
Population Fragmented Nuclei (%) [6]: 31% and 16%
Population Hoechst High Intensity Objects (%) [6]: 0%
Population Membrane Permeable-Phenotype (%) [6]: 40% and 45%
Population Mitochondria Different-Phenotype (%) [6]: 60% and 65%
Population Mitotic Cells (%) [6]: 11% and 20%
Population Normal (%) [6]: 100%
Population Pyknosed Nuclei (%) [6]: 57% and 37%
Population Tubulin-Different-Phenotype (%) [6]: 100% and 74%

CN(C)[C@H]1CC[C@H](Nc2ncc3ncnc(Nc4ccc(F)c(Cl)c4)c3n2)CC1
Population Fragmented Nuclei (%) [1]: 46% and 17%
Population Healthy Nuclei (%) [1]: 42% and 68%
Population Hoechst High Intensity Objects (%) [1]: 0%
Population Membrane Permeable-Phenotype (%) [1]: 4% and 1%
Population Mitochondria Different-Phenotype (%) [1]: 4% and 1%
Population Mitotic Cells (%) [1]: 100% and 64%
Population Normal (%) [1]: 100% and 99%
Population Pyknosed Nuclei (%) [1]: 10% and 14%
Population Tubulin-Different-Phenotype (%) [1]: 76% and 89%
Population Apoptotic (%) [2]: 6% and 13%
Population Fragmented Nuclei (%) [2]: 38% and 27%
Population Healthy Nuclei (%) [2]: 36%
Population Hoechst High Intensity Objects (%) [2]: 9% and 11%
Population Membrane Permeable-Phenotype (%) [2]: 7% and 2%
Population Mitochondria Different-Phenotype (%) [2]: 6% and 1%
Population Mitotic Cells (%) [2]: 93% and 86%
Population Normal (%) [2]: 90% and 88%
Population Pyknosed Nuclei (%) [2]: 25% and 35%
Population Tubulin-Different-Phenotype (%) [2]: 50% and 81%
Total Cell Count [2]: 197 and 472
Population Apoptotic (%) [3]: 16% and 47%
Population Healthy Nuclei (%) [3]: 43% and 76%
Population Hoechst High Intensity Objects (%) [3]: 0%
Population Membrane Permeable-Phenotype (%) [3]: 0% and 3%
Population Mitochondria Different-Phenotype (%) [3]: 0% and 1%
Population Mitotic Cells (%) [3]: 83% and 52%
Population Normal (%) [3]: 100% and 99%
Population Pyknosed Nuclei (%) [3]: 9% and 11%
Population Tubulin-Different-Phenotype (%) [3]: 75% and 92%
Population Apoptotic (%) [4]: 17% and 10%
Population Fragmented Nuclei (%) [4]: 40% and 25%
Population Healthy Nuclei (%) [4]: 33% and 40%
Population Hoechst High Intensity Objects (%) [4]: 14% and 9%
Population Membrane Permeable-Phenotype (%) [4]: 8% and 2%
Population Mitochondria Different-Phenotype (%) [4]: 2% and 0%
Population Mitotic Cells (%) [4]: 82% and 89%
Population Normal (%) [4]: 85% and 90%
Population Pyknosed Nuclei (%) [4]: 26% and 33%
Population Tubulin-Different-Phenotype (%) [4]: 61% and 82%
Population Apoptotic (%) [5]: 75% and 60%
Population Healthy Nuclei (%) [5]: 39% and 76%
Population Hoechst High Intensity Objects (%) [5]: 0%
Population Membrane Permeable-Phenotype (%) [5]: 3% and 1%
Population Mitochondria Different-Phenotype (%) [5]: 0% and 1%
Population Mitotic Cells (%) [5]: 25% and 39%
Population Normal (%) [5]: 100% and 99%
Population Pyknosed Nuclei (%) [5]: 5% and 8%
Population Tubulin-Different-Phenotype (%) [5]: 71% and 89%
Population Apoptotic (%) [6]: 18% and 14%
Population Fragmented Nuclei (%) [6]: 36% and 26%
Population Healthy Nuclei (%) [6]: 38% and 47%
Population Hoechst High Intensity Objects (%) [6]: 13% and 10%
Population Membrane Permeable-Phenotype (%) [6]: 9% and 1%
Population Mitochondria Different-Phenotype (%) [6]: 4% and 0%
Population Mitotic Cells (%) [6]: 81% and 85%
Population Normal (%) [6]: 86% and 89%
Population Pyknosed Nuclei (%) [6]: 25%
Population Tubulin-Different-Phenotype (%) [6]: 53% and 79%

CS(=O)(=O)c1ccc(C(=O)Nc2cccc(COc3ccc(Br)cc3CN3CCC[C@H](O)C3)c2)c(Cl)c1.O=CO
Population Healthy Nuclei (%) [1]: 84% and 83%
Population Hoechst High Intensity Objects (%) [1]: 0%
Population Pyknosed Nuclei (%) [1]: 15%
Population Apoptotic (%) [2]: 66% and 52%
Population Healthy Nuclei (%) [2]: 69% and 75%
Population Hoechst High Intensity Objects (%) [2]: 0%
Population Pyknosed Nuclei (%) [2]: 15% and 18%
Population Healthy Nuclei (%) [3]: 74% and 83%
Population Hoechst High Intensity Objects (%) [3]: 0%
Population Apoptotic (%) [4]: 90%
Population Healthy Nuclei (%) [4]: 65% and 70%
Population Hoechst High Intensity Objects (%) [4]: 0%
Population Apoptotic (%) [5]: 77% and 76%
Population Healthy Nuclei (%) [5]: 53% and 83%
Population Hoechst High Intensity Objects (%) [5]: 0%
Population Pyknosed Nuclei (%) [5]: 19%
Population Apoptotic (%) [6]: 93% and 86%
Population Healthy Nuclei (%) [6]: 43% and 57%
Population Hoechst High Intensity Objects (%) [6]: 0%
Population Pyknosed Nuclei (%) [6]: 34% and 29%
